Compound activity: PubChem BioAssay, several laboratories
In the library only some 1.9% were active in any assay of this set; here they are far more common.
Rtt109 HAT inh: inhibitors of C. albicans Rtt109/Vps75 HAT, primary screen, biochemical, ThioGlo CoA-SH fluorescence, plate reader. purified Rtt109/Vps75, 4 h. inhibition, % at 34.9 µM. AID 540336, 2011. Histone acetyltransferase RTT109 (Candida albicans (strain SC5314 / ATCC MYA-2876)), …. hit rate 0.16% among 330,000;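 active = inhibition of at least 50% in every replicate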
Target sequence (Q5AAJ8 whole entry, looked up): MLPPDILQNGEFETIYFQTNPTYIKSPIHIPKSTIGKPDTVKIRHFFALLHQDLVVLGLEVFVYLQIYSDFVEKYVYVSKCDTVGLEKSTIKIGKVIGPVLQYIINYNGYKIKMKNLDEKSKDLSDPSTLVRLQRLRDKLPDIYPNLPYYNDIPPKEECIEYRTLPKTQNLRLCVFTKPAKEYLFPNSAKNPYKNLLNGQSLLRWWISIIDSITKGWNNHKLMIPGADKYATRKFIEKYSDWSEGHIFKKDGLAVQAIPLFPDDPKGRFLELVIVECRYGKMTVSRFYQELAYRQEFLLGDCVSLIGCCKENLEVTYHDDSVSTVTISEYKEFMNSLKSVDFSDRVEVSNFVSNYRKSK
ARFGAP1 inhibitor: inhibitors of rat ARFGAP1 GAP activity, primary screen, biochemical, fluorescence polarization, GDP tracer. Arfgap1-stimulated ARF1 GTP hydrolysis, GDP FP detection. ADP-ribosylation factor GTPase-activating protein 1 (Rattus norvegicus), Q62848. hit rate 0.26% among 360,000. inhibition, % at 16.5 µM. AID 651572, 2012;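 active = inhibition above a per-plate limit, mean inhibition of low control wells plus 3 SD, cut at about 25% in these data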
Target sequence (Q62848 1-136 limits assumed): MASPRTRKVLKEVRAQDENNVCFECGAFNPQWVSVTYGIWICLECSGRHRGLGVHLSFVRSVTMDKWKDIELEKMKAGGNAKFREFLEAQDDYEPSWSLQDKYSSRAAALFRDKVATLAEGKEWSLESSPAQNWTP
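Repeats: one replicate per compound; assay system: rat Arfgap1 catalytic domain, aa 1-136; times: enzyme reaction 120 min at 25 °C after 20 min preincubation; detection: FP of antibody-bound GDP Alexa 633 tracer, ex 620/em 688 nm; benchmarks: high control wells lacking Arfgap1, low control full reaction with DMSO; reagent: human ARF1(Δ1-17)-GTP substrate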
ASAP1 inh: inhibitors of human ASAP1 ArfGAP activity, primary screen, biochemical, fluorescence polarization | Arf-GAP with SH3 domain, ANK repeat and PH domain-containing protein 1 (Homo sapiens), … | ASAP1-stimulated ARF1 GTP hydrolysis, GDP FP detection | inhibition, % at 16.5 µM | hit rate 0.19% among 360,000 | AID 624377, 2012; in the data active = inhibition above about 25%
Efflux pump mplx: inhibitors of Candida efflux pumps in yeast, primary screen, S. cerevisiae, Nile Red, multiplex; AID 485275, 2010; inhibition, % at 10 µM; S. cerevisiae Candida pump triplex; hit rate 0.44% among 330,000;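 active = plate passing quality check with inhibition over a set limit, or well fluorescence over plate mean plus 4 SD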;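 also: Nile Red retained in pooled yeast measured as flow cytometry median fluorescence; higher means more Nile Red kept so more efflux inhibition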
FGF22 binding-1: binders of human FGF22 protein, primary screen, FGF22 synaptogenesis inhibitor project, biophysical, thermal shift, single point; activity (Tm shift, normalised), % at 9.99 µM; hit rate 1.5% among 340,000; recombinant FGF22 thermal shift, SYPRO orange fluorescence; percent of sucrose octasulfate shift, DMSO zero; Fibroblast growth factor 22 (Homo sapiens), Q9HCT0;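 active = mean Tm shift, scaled 0 neutral to 100 positive control, at about 1.3% or above, every replicate too, limit read from the data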
Target sequence (Q9HCT0 whole entry, looked up): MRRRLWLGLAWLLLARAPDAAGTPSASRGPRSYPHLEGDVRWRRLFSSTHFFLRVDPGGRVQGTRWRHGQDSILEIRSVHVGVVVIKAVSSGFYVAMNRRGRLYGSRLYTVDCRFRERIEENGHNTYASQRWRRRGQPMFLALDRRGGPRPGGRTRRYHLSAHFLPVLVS
FGF22 binding-2: binders of human FGF22 protein, dose response, FGF22 synaptogenesis inhibitor project, biophysical, thermal shift, cherry-pick retest. hit rate 2% among 1,000. recombinant FGF22 thermal shift, SYPRO orange fluorescence. thermal shift activity, °C (ΔTm) at 38 µM. AID 720646, 2013. shares compounds with FGF22 binding-1;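 active = fitted rise in melting shift crosses a set limit at or below the top valid dose tested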
FGF22 TSA DP: binders of human FGF22 protein, dose response, FGF22 synaptogenesis inhibitor project, biophysical, thermal shift, dry powder; Thermal shift assay, SYPRO orange, melting temperature shift; shares compounds with FGF22 binding-1; Tm shift (activity), % at 38 µM; 50 tested, under 10 active; AID 743017, 2013;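 active = compounds whose fitted dose curve of melting temperature shift rises past a set threshold within the tested doses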
TSA no protein: compound-only thermal shift signal without protein, dose response, artefact control for FGF22 binder project, biochemical, cherry-picked samples, RT-PCR instrument; shares compounds with FGF22 binding-1; compound-only SYPRO orange thermal shift counter-screen, no protein; AC50, µM (top dose mostly 38 µM); hit rate 2% among 1,000; AID 743019, 2013;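 active = rising signal whose fitted curve reaches the 0.54 level within the top valid dose, showing a melting point, actives reach about 13 µM in these data; inactive = the rest, including activity in the opposite direction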; also: value is where the raw curve crosses a fixed level and not half-maximal
Large screens that a line does not name were inactive (follow-up assays come after a bar, where shown); ! = repeats disagree.

CC1CN(C(=O)C(C)N2CCN(c3ccccc3Cl)CC2)CC(C)O1 (stereo unspecified)	FGF22 binding-1 16.7 | FGF22 binding-2 inactive | TSA no protein inactive
O=C(N/N=C/c1cccc(Oc2ccccc2)c1)c1cccc(O)c1	FGF22 binding-1 1.5 | FGF22 binding-2 inactive | FGF22 TSA DP inactive | TSA no protein inactive
Cc1cc(C)cc(C(=O)NCC(=O)N2CCN(c3cccc(Cl)c3)CC2)c1	FGF22 binding-1 36.8 | FGF22 binding-2 inactive | TSA no protein inactive
C[C@@H]1CN([C@H](C)CO)C(=O)c2cc(NC(=O)Nc3ccc(C(F)(F)F)cc3)ccc2O[C@@H]1CN(C)Cc1ccc(C(=O)O)cc1	FGF22 binding-1 1.4 (no result: Rtt109 HAT inh, ARFGAP1 inhibitor, ASAP1 inh, Efflux pump mplx) | FGF22 binding-2 inactive | TSA no protein inactive
Cc1cc(C(=O)Nc2cccc3ccccc23)n(-c2ccccc2)n1	FGF22 binding-1 3.2 | FGF22 binding-2 inactive | TSA no protein inactive
COCCNC(=O)C(=O)N/N=C(\C)CC(=O)Nc1ccc2c(c1)OCO2	none
COc1ccccc1Nc1nnc(SCC2CCCCO2)s1 (stereo unspecified)	none
C[C@@H]1CN([C@@H](C)CO)C(=O)CCCn2nncc2CO[C@@H]1CN(C)S(=O)(=O)c1ccc(F)cc1	FGF22 binding-1 1.3! (no result: Rtt109 HAT inh, Efflux pump mplx) | FGF22 binding-2 inactive | TSA no protein inactive
CCCOC(=O)Nc1ccc(C(N)=O)cc1	none (no result: FGF22 binding-1)
COc1ccc(NC(=O)NCCc2ccc(Cl)cc2)cc1OC	none
Cc1c(/C=N\NC(=O)c2cccc(F)c2)cnn1C	FGF22 binding-1 2.0 | FGF22 binding-2 inactive | TSA no protein inactive
CC(C)(C)[S@@](=O)N1Cc2cc(C(=O)NCc3ccccc3F)nc(-c3cccc(-c4ccncc4)c3)c2[C@H]1CCO	FGF22 binding-1 1.9 (no result: Rtt109 HAT inh, ARFGAP1 inhibitor, ASAP1 inh, Efflux pump mplx) | FGF22 binding-2 inactive | TSA no protein inactive
O=C(N/C(=C/c1ccc(Br)cc1)C(=O)N1CCOCC1)c1ccc(Br)o1	none
COc1cc(OC)c2nc(C)c3c(c2c1)N(c1ccc(O)cc1)CC3	none (no result: FGF22 binding-1)
COc1cc(C(=O)NC(=S)Nc2ccccc2[N+](=O)[O-])cc(OC)c1OC	FGF22 binding-1 1.8 | FGF22 binding-2 inactive | TSA no protein inactive
O=C(Nc1cccc(S(=O)(=O)N2CCCCC2)c1)C1=NN(c2ccccc2)C(=O)CC1	FGF22 binding-1 1.9 | FGF22 binding-2 inactive | TSA no protein inactive
COc1ccc(CCNC(=O)C2CC3Cn4c(nc5ccccc54)C3N2Cc2ccccc2)cc1 (stereo unspecified)	none
O=S(=O)(Nc1ccccc1OC(F)F)c1ccc(S(=O)(=O)N2CCCC2)cc1	FGF22 binding-1 3.2 | FGF22 binding-2 inactive | TSA no protein inactive
CCOC(=O)c1sc(/N=C/N(C)C)nc1C	none
Cc1ccc(SCCC(=O)Nc2ccccc2C(=O)NC(C)C)cc1	none (no result: FGF22 binding-1)
Cc1cc(C)cc(-c2nnc(SCC(=O)c3ccc4c(c3)OCCO4)o2)c1	none (no result: FGF22 binding-1)
Cc1[nH]c2ccccc2c1/C=N/NC(=O)c1cccc(F)c1	FGF22 binding-1 2.0 | FGF22 binding-2 inactive | TSA no protein inactive
C[C@@H]1CN([C@@H](C)CO)C(=O)c2cc(NC(=O)Nc3ccc(C(F)(F)F)cc3)ccc2O[C@@H]1CN(C)Cc1ccc(C(=O)O)cc1	FGF22 binding-1 2.5 (no result: Rtt109 HAT inh, ARFGAP1 inhibitor, ASAP1 inh, Efflux pump mplx) | FGF22 binding-2 inactive | TSA no protein inactive
CCOC(=O)[C@]12CCC=C1N(Cc1ccccc1)C(=O)[C@H](CC(=O)NCc1ccc(C)o1)C2	none (no result: Rtt109 HAT inh, Efflux pump mplx)
NC(c1ccc(F)c(F)c1)c1nc(-c2cncnc2)cs1 (stereo unspecified)	FGF22 binding-1 37.9 (no result: Rtt109 HAT inh, Efflux pump mplx) | FGF22 binding-2 inactive | TSA no protein inactive
C[C@@H]1CN([C@H](C)CO)C(=O)CCCn2nncc2CO[C@H]1CN(C)S(=O)(=O)c1ccc(F)cc1	FGF22 binding-1 1.2! (no result: Rtt109 HAT inh, Efflux pump mplx) | FGF22 binding-2 inactive | TSA no protein inactive
CC1(c2ccc3ccccc3c2)NC(=O)N(CC(=O)Nc2ncccc2O)C1=O (stereo unspecified)	FGF22 binding-1 1.7 | FGF22 binding-2 inactive | TSA no protein inactive
O=C(COc1ccc2c(c1)oc(=O)c1ccccc12)NC(Cc1ccc(Cl)cc1)C(=O)O (stereo unspecified)	FGF22 binding-1 1.6 | FGF22 binding-2 inactive | TSA no protein inactive
O=C(Nc1ccc(F)cc1)N1CCCCN2[C@@H](CO)[C@H](c3ccc(C#Cc4ccccn4)cc3)[C@@H]2C1	none (no result: Rtt109 HAT inh, ARFGAP1 inhibitor, ASAP1 inh, Efflux pump mplx)
O=c1[nH]c2ccccc2nc1/C=C/c1ccccc1	none
Cc1ccc(S(=O)(=O)NCC(=O)NNC(=O)c2ccccc2Cl)cc1C	none
O=C1NC(Cc2c[nH]c3ccccc23)C(=O)N1CCOc1ccc(F)cc1 (stereo unspecified)	none (no result: FGF22 binding-1)
COc1cccc(-c2ncc3ccccc3c2COC(=O)c2ccc(C(F)(F)F)cc2)c1	none
Nc1nonc1N/N=C\c1ccccc1	FGF22 binding-1 2.0 | FGF22 binding-2 inactive | TSA no protein inactive
O=C(NCC[C@@H]1CC[C@@H](NS(=O)(=O)c2ccccc2)[C@@H](CO)O1)c1ccc2c(c1)OCO2	FGF22 binding-1 1.4 (no result: Rtt109 HAT inh, ARFGAP1 inhibitor, ASAP1 inh, Efflux pump mplx) | FGF22 binding-2 inactive | TSA no protein inactive
CCOc1ccc(N(CC(=O)NCCSc2ccccn2)S(=O)(=O)c2ccc(Cl)cc2)cc1	FGF22 binding-1 29.0 | FGF22 binding-2 inactive | TSA no protein inactive
COc1ccc(Nc2nc(Cl)nc(Nc3ccc(OC)cc3OC)n2)c(OC)c1	none
